The nature of the data set: Toxicity liver stage against HepG2, at 10uM. Type of data set: cell-based. The arrangement: test concentration 10 uM, cell line HepG2-A16-CD81EGFP. The following applies: human, HepG2-A16-CD81EGFP cells; read-out: INHIBITION
In short, it runs like this: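 Uninfected HepG2-A16-CD81EGFP cells, 3 × 10^3 per well, 1536-well, plated on prespotted compound at 10 μM final, parasite-free screening media added to match infected plates; puromycin 10 μM positive, DMSO 0.5% negative; run in parallel with 48 h PbLuc assay at 37 °C, 5% CO2; viability by CellTiter-Glo luminescence, normalized to controls.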
Turning to `CCOC(=O)C1CCN(C(=O)c2cnn(-c3ccc(C)cc3)c2N)CC1`, the cytotoxicity at 10 µM was determined as 1.84%.
In the case of `CCCc1cc(=O)[nH]c2nnc(SCC(=O)OC)n12`, the cytotoxicity at 10 µM was 12.2%.
Consider `Cc1ccc(S(=O)(=O)Nc2ccc(-n3nnn(C)c3=O)cc2)cc1`, for which the cytotoxicity at 10 µM is -4.1%.
As to `CN(C)CC1CSCCCN1C(=O)c1ccsc1` (configuration not stated), the cytotoxicity at 10 µM was determined as 5.09%.
Regarding `O=C(CC(F)(F)F)N1C[C@H]2CN(CC3CC3)C(=O)[C@H]2C1`, the cytotoxicity at 10 µM was determined as 0.493%.
For the compound `c1coc(CN2CCc3onc(Cn4ccnc4)c3C2)c1`, the cytotoxicity at 10 µM came to 7.52%.
Consider `COC(=O)CCC(=O)N1CCC2(CN(Cc3ccc(Cl)cc3)C2)C1`, for which the cytotoxicity at 10 µM was 5.7%.
Next, `O=c1[nH]c2nc(NCC3CCCO3)ncc2c(=O)n1-c1cccc(F)c1` (configuration not stated): -9.24%; `Cc1cccc(NC(=O)c2csc(NCC(C)C)n2)n1`: -3.33%; `CNC(=O)CS(=O)(=O)C1CCN(S(=O)(=O)c2ccccc2Br)CC1`: -18.3%.
As to `COc1ccc(NCc2nc(=O)n(CCC(C)C)[nH]2)cc1`, the cytotoxicity at 10 µM is -2.9%.
Next, `CCN1C[C@H]2CCN(C(C)=O)CC[C@H]2S1(=O)=O`: 0.0452%.
Then `O=C(COc1ccccc1)N1CCC[C@]2(C[C@H](OCC3CC3)CO2)C1`, with 8.68%; and `Cc1nc(N2CCOCC2)ncc1-c1cc(O)nc(N2CCCC2)n1`, with 7.63%.
With `CC(=O)N1CCCC(c2nccnc2Nc2nc(C)cc(C)n2)C1` (configuration not stated), the cytotoxicity at 10 µM came to 1.43%.
Next, `CC(SCCNS(=O)(=O)c1cnn(C)c1)c1cccs1` (configuration not stated): 12.9%.
In the case of `CCc1nc2n(n1)CC(Nc1nc(C)cc(N(C)C)n1)CC2` (configuration not stated), the cytotoxicity at 10 µM was 5.02%.
On to `Brc1ccc(CN2CCC(NCc3ncc[nH]3)CC2)cc1`, for which the cytotoxicity at 10 µM was determined as 14.8%.
Next, `Cc1noc(C)c1CN(C)C(=O)C1CCCN1S(N)(=O)=O` (configuration not stated): 7.89%; `NC(=O)C1CCN(S(=O)(=O)c2cnn(-c3ccccc3)c2)CC1`: 8.51%.
In the case of `CNC(=O)CN(C)CC1(c2ccc(Br)cc2)CC1`, the cytotoxicity at 10 µM amounted to 3.89%.
As to `NC(=O)[C@@H]1Cc2ccccc2CN1CCC(=O)N1CCOCC1`, the cytotoxicity at 10 µM is -5.82%.
Turning to `Cc1noc(C)c1CC(=O)NCCc1cccs1`, the cytotoxicity at 10 µM was -0.651%.
As to `CCN(CC)C(=O)Nc1ccc(N2CCSCC2)cc1C`, the cytotoxicity at 10 µM was -8.44%.
`CN(C)C1CCCN(C(=O)NCCNC(=O)C2CCCC2)C1` (configuration not stated): the cytotoxicity at 10 µM was -7.4%.
Take `CN(Cc1ccco1)C(=O)NC(Cn1ccnc1)C(C)(C)C` (configuration not stated): the cytotoxicity at 10 µM is -3.36%.
For the compound `CCNC(=O)CNS(=O)(=O)Cc1cc(-c2ccccc2)no1`, the cytotoxicity at 10 µM was -6.71%.
Then `Cc1noc(C)c1C(=O)NCCN1CCOCC1`, with -10.9%; and `CC1CN(S(=O)(=O)c2ccc(F)cc2F)c2cccnc2O1` (configuration not stated), with 2.02%.
For the compound `CCc1ccc(C(C)NC(=O)CN(C)Cc2ccc(C)o2)cc1` (configuration not stated), the cytotoxicity at 10 µM stood at 18.4%.
Turning to `Cc1cc(CN(C)C(=O)NCc2ccnc(SC(C)(C)C)c2)no1`, the cytotoxicity at 10 µM came to 10.4%.
`COC(=O)N1CCC(Nc2cccc(F)c2C#N)CC1`: the cytotoxicity at 10 µM is 18.1%.
Take `COc1cc(CNC(=O)C(C)SC)cc(Br)c1OC` (configuration not stated): the cytotoxicity at 10 µM was determined as 0.247%.
`N#Cc1ccnc(N2CCN(CC(O)c3cc(F)ccc3F)CC2)c1` (configuration not stated): the cytotoxicity at 10 µM is 1.31%.
`Cc1ccc(Cl)cc1NC(=O)C1CC(=O)N(Cc2ccccn2)C1` (configuration not stated): the cytotoxicity at 10 µM is 4.67%.
For the compound `COCc1csc(NC(=O)N2CCC(Cc3cnn(C)c3)C2)n1` (configuration not stated), the cytotoxicity at 10 µM is 3.13%.
Take `Cc1cccc(CNC(=O)Nc2cc(C(F)(F)F)c[nH]c2=O)n1`: the cytotoxicity at 10 µM turned out to be 0.488%.
Regarding `O=C(C1CCCN1c1ncnc2ccsc12)N1CCSCC1` (configuration not stated), the cytotoxicity at 10 µM is 3%.
Next, `O=C1OCCN1CCS(=O)(=O)c1cccc(Br)c1`: 6.29%; `CCc1noc(CC)c1CNC(=O)Nc1cccc([S+](C)[O-])c1` (configuration not stated): 13.4%; `CC1CN(C(=O)c2cc[nH]c(=O)c2)c2ccccc21` (configuration not stated): 1.5%.
Then `CCC1(c2ccc(NS(=O)(=O)c3ccc(Cl)s3)cc2)CCC(=O)NC1=O` (configuration not stated), with 13.5%; and `CCn1cc(S(=O)(=O)N2CCC(C)Sc3ccccc32)cn1` (configuration not stated), with 3.34%.
For the compound `Cc1cc(C(=O)N2CCCN(c3nccs3)CC2)c(C)n1C(C)C`, the cytotoxicity at 10 µM was determined as 9.48%.
With `COCc1noc(-c2cc(Cl)c3c(c2)OCO3)n1`, the cytotoxicity at 10 µM was -4.05%.
Then `Cc1cc(NC(=O)Cc2ccccc2O)c[nH]c1=O`, with -2.38%.
Then `Cc1sc(CS(C)(=O)=O)nc1-c1ccc(Cl)cc1`, with -4.07%; and `OCC1CN(Cc2nc(C(F)(F)F)cs2)c2ccccc2O1` (configuration not stated), with 3.97%.
Then `CCOCC(=O)NCCc1ccc(I)s1`, with -4.76%.
Turning to `CN(Cc1cccc(F)c1)S(=O)(=O)N1CCOCC1`, the cytotoxicity at 10 µM was -1.97%.
In the case of `O=C(NCc1ccc(F)cc1)N1CCC(C2OCCO2)CC1`, the cytotoxicity at 10 µM was -2.39%.
Turning to `COCc1noc(-c2ccc(N(C)Cc3ccc(C)o3)nc2)n1`, the cytotoxicity at 10 µM was -3.7%.
For the compound `CS(=O)(=O)Nc1ccc2c(c1)NC(=O)CC2c1cnn2cccnc12` (configuration not stated), the cytotoxicity at 10 µM is -1.77%.
With `CCN1CCC(CC(=O)NCCc2nc(C)cc(C)n2)CC1`, the cytotoxicity at 10 µM is -8.06%.
For the compound `CN1CCN(Cc2c(Cl)ccc(O)c2Cl)CC1C(=O)O` (configuration not stated), the cytotoxicity at 10 µM was 9.46%.
Turning to `OC1COCCN(Cc2cc(-c3ccccc3OC(F)(F)F)no2)C1` (configuration not stated), the cytotoxicity at 10 µM is -12.7%.
For `CCc1cnc(NCCCOC2CCCC2)nc1`, the cytotoxicity at 10 µM was -0.0184%.
Take `CC(C)(C)c1ncc2c(n1)CN(C(=O)c1ccc3[nH]cnc3c1)C2`: the cytotoxicity at 10 µM was -2.62%.
Regarding `COCCN1CCN(Cc2nc3c(s2)CCCC3)[C@H]2CS(=O)(=O)C[C@H]21`, the cytotoxicity at 10 µM turned out to be 6.81%.
With `Cc1nc(N(C)CCCc2nccn2C)c2nc(C)oc2n1`, the cytotoxicity at 10 µM is 5.82%.
Regarding `CNc1ccc(C)cc1C(=O)N[C@H]1C[C@H]2CN(C)CCN2C1`, the cytotoxicity at 10 µM was -4.57%.
In the case of `Cc1ncc(CC(=O)N2CCCC(COc3ccc(F)cc3)C2)c(=O)[nH]1` (configuration not stated), the cytotoxicity at 10 µM is -142%.
Next, `O=C(C1CNCCN1C(=O)CCOc1ccccc1)N1CCCC1` (configuration not stated): -7.42%; `Cc1ccc(OCC(O)CNC(=O)C2(c3ccc(F)cc3)CC2)cc1` (configuration not stated): 0.675%.
Next, `c1cc(N2CCC(c3nnc(Cn4ccnc4)n3C3CC3)CC2)ccn1`: -4.31%.
Then `CN(Cc1ccc2c(c1)OCO2)C(=O)c1ccc(C2CCCNC2)cc1` (configuration not stated), with -11.8%; and `Cc1noc(C)c1CN1CC2(CCN(Cc3c[nH]cn3)CC2)CC1=O`, with 8.62%.
For the compound `COc1ccc(CN2CCCC2)cc1Oc1ccc2c(c1)CC(CN)O2` (configuration not stated), the cytotoxicity at 10 µM is -10.5%.
On to `CS(=O)(=O)N1CCC(Oc2ccc(C(=O)NCCC(N)=O)cc2Cl)CC1`, for which the cytotoxicity at 10 µM was -1.28%.
`O=c1cc(N2CCCCC2)cnn1Cc1noc(C2CCCO2)n1` (configuration not stated): the cytotoxicity at 10 µM was -47.1%.
Then `COc1cccc2c1OCC(C(=O)N1CCC(N3CCSCC3)CC1)C2` (configuration not stated), with 2.24%; and `COc1ccnc(CNc2nc(C)nc(C)c2C)c1`, with -1.7%; and `CC(C)N1CCCC2(CCN(Cc3nncn3C(C)C)C2)C1=O` (configuration not stated), with -108%.
With `O=C(NCc1ccc2c(c1)CCCO2)c1ccccc1C1CCNC1` (configuration not stated), the cytotoxicity at 10 µM turned out to be 6.58%.
For `Cc1cc(CN2CCC(CNC(=O)c3cnc(C)nc3C)C2)[nH]n1` (configuration not stated), the cytotoxicity at 10 µM was -140%.
Next, `COCCN(C)C[C@@H]1CN(c2nnc(C(C)C)s2)C[C@@H]1CO`: -2.35%; `COc1cnc(N2CCC(Oc3ccccc3OC)(C(=O)O)CC2)nc1`: -13.5%; `CN1C(=O)C(c2ccccc2)CC12CCN(CCOCCO)CC2` (configuration not stated): 39.8%.
Next, `Cc1nc(C2CCCN(C(=O)c3ccnc(N(C)C)c3)C2)no1` (configuration not stated): -4.77%.
Take `Cc1ccc(NC2CCN(C(=O)CCc3ccccc3)CC2)nn1`: the cytotoxicity at 10 µM was -10.5%.
Turning to `Cc1ncc(CN2CCC(N(C)Cc3noc(C4CC4)n3)C2)s1` (configuration not stated), the cytotoxicity at 10 µM was -3.16%.
Next, `Cc1cc(CN(C)C(=O)NC2CCN(Cc3ccccn3)CC2)no1`: -17.4%; `O=C1CCc2cc(-c3csc(CCN4CCOC4=O)n3)ccc2N1`: -12.2%.
Then `CCC(O)CN1CCN(C(=O)c2ccc(N(C)C)nn2)CC1` (configuration not stated), with -6.83%.
In the case of `CC(NC(=O)Cn1ccc(=O)n(C)c1=O)c1ccccc1F` (configuration not stated), the cytotoxicity at 10 µM was -10.6%.
`O=C(CS(=O)(=O)c1ccccc1Cl)NC1CCCCNC1=O` (configuration not stated): the cytotoxicity at 10 µM was -13.2%.
On to `CN(CC(=O)N1CCCC1c1cnn(C)c1)c1ccc(Cl)cn1` (configuration not stated), for which the cytotoxicity at 10 µM is -6.14%.
Take `CCc1ncc(CN(C)C2CCN(C(C)C)CC2)cn1`: the cytotoxicity at 10 µM is -3.91%.
Then `O=C(N1CCCO1)[C@@]12CCO[C@@H]1CCN(Cc1ccccn1)C2`, with 3.98%; and `O=C(N1CCCC1)N1CCO[C@H]2[C@@H](OCc3cccnc3)CC[C@@H]21`, with -1.6%; and `CN(C)C(=O)COC[C@H]1CC[C@@H]2[C@@H](CCN2Cc2ccccn2)O1`, with -18.7%.
For the compound `CSc1ccc(CNC(c2ccccc2F)c2nccn2C)cc1` (configuration not stated), the cytotoxicity at 10 µM turned out to be 1.75%.
Take `COCCN1CCC2(C1)CN(c1ncccn1)C2`: the cytotoxicity at 10 µM was determined as 10.7%.
Consider `CC(C)OCCCN(Cc1ccncc1)Cc1cc(F)cc(F)c1`, for which the cytotoxicity at 10 µM is -25.6%.
As for `CN(C)C(=O)N1CCC2(CC1)CCN(c1ncccn1)C2`, the cytotoxicity at 10 µM was -1.05%.
For the compound `Cc1cccc(CN2CCc3ncnc(N4CCCC4)c3CC2)n1`, the cytotoxicity at 10 µM was -145%.
Consider `CC1CCCCN1S(=O)(=O)NCCNC(=O)c1ncccc1O` (configuration not stated), for which the cytotoxicity at 10 µM amounted to 2.34%.

These data come from ChEMBL document CHEMBL4513216, “Probing the Open Global Health Chemical Diversity Library for Multistage-Active Starting Points for Next-Generation Antimalarials” (ACS Infect Dis, 2020).
